Test results from ChEMBL document CHEMBL4152203, “Antiproliferative hydrogen sulfide releasing evodiamine derivatives and their apoptosis inducing properties” (Eur J Med Chem, 2018).
Calls of active or inactive are those of the source. The calls are words filed in the database; no cut-off is given here.

Experiments:
HL-60 [1] = assay: Cell cycle arrest in human HL60 cells assessed as accumulation at S phase at 0.3 uM after 48 hrs by propidium iodide/RNase A staining-based flow cytometric analysis (reference value: 24.06%); assay type: functional
PBMC = assay: Antiproliferative activity against human PBMC cells after 72 hrs by MTT assay; assay type: cell-based
How it was run: (§1)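 Cells seeded and pre-incubated 24 h at 37 °C, 5% CO2, then exposed to compounds for 72 h. MTT (5 mg/mL stock) added for 4 h, formazan dissolved in DMSO for 10 min at room temperature, absorbance read at 570 nm. 0.1% DMSO as negative and 5-FU as positive reference. IC50 derived from inhibition ratios; mean ± SD of three independent experiments.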

HL-60 [2] = assay: Induction of apoptosis in human HL60 cells assessed as viable cells at 0.6 uM after 48 hrs by Annexin V-FITC/propidium iodide staining-based flow cytometric analysis (reference value: 95.56%); assay type: functional; conditions: HL-60, 48 h, read-out: Activity
HL-60 [3] = assay: Induction of apoptosis in human HL60 cells assessed as viable cells at 1.2 uM after 48 hrs by Annexin V-FITC/propidium iodide staining-based flow cytometric analysis (reference value: 95.56%); assay type: functional; conditions: HL-60, 48 h, read-out: Activity
HL-60 [4] = assay: Induction of mitochondrial membrane potential loss in human HL60 cells assessed as cell population with intact mitochondrial membrane potential at 1.2 uM after 48 hrs by JC1 staining-based flow cytometry analysis (reference value: 92.35%); assay type: functional
HL-60 [5] = assay: Induction of apoptosis in human HL60 cells assessed as downregulation of Bcl2 expression at 0.3 to 1.2 uM after 48 hrs by Western blot analysis; assay type: functional, cell-based
How it was run: (§2)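 HL-60 treated in triplicate with 0.3, 0.6 or 1.2 μM compound; exposure is 72 h in the methods and 48 h in the legend. Lysates were run on 10% SDS-PAGE, transferred to nitrocellulose, blocked in 5% milk, and probed overnight at 4 °C with monoclonal antibodies (Bcl-2, Bax, cytochrome c, caspase-9/-3, p53, cyclin B1, cdc2). ECL detection; densitometry relative to GAPDH.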

HL-60 [6] = assay: Cell cycle arrest in human HL60 cells assessed as accumulation at S phase at 1.2 uM after 48 hrs by propidium iodide/RNase A staining-based flow cytometric analysis (reference value: 24.06%); assay type: functional
HL-60 [7] = assay: Induction of apoptosis in human HL60 cells assessed as necrotic cells at 0.3 uM after 48 hrs by Annexin V-FITC/propidium iodide staining-based flow cytometric analysis (reference value: 0.02%); assay type: functional
HL-60 [8] = assay: Induction of apoptosis in human HL60 cells assessed as increase in cytosolic cytochrome c level at 0.3 to 1.2 uM after 48 hrs by Western blot analysis; assay type: functional, cell-based; how it was run: as §2
HL-60 [9] = assay: Cell cycle arrest in human HL60 cells assessed as accumulation at G2/M phase at 0.3 uM after 48 hrs by propidium iodide/RNase A staining-based flow cytometric analysis (reference value: 10.19%); assay type: functional
HL-60 [10] = assay: Induction of apoptosis in human HL60 cells assessed as upregulation of caspase9 level at 0.3 to 1.2 uM after 48 hrs by Western blot analysis; assay type: functional, cell-based; how it was run: as §2
HL-60 [11] = assay: Induction of apoptosis in human HL60 cells assessed as upregulation of caspase3 level at 0.3 to 1.2 uM after 48 hrs by Western blot analysis; assay type: functional, cell-based; how it was run: as §2
HL-60 [12] = assay: Induction of apoptosis in human HL60 cells assessed as morphological changes by measuring chromatin condensation at 0.3 to 1.2 uM after 48 hrs by Hoechst 33258 staining-based fluorescence microscopic analysis; assay type: functional, cell-based
How it was run: (§3)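 HL-60 pre-incubated 24 h, then treated 48 h with 0, 0.3, 0.6 or 1.2 μM compound or vehicle. Cells were harvested, washed twice in PBS, stained with Hoechst 33258 (2 mg/mL in PBS) for 15 min at room temperature in darkness, washed, mounted and examined by fluorescence microscopy with a DAPI filter.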

HL-60 [13] = assay: Induction of apoptosis in human HL60 cells assessed as early apoptotic cells at 0.6 uM after 48 hrs by Annexin V-FITC/propidium iodide staining-based flow cytometric analysis (reference value: 2.31%); assay type: functional
MCF7 = assay: Antiproliferative activity against human MCF7 cells after 72 hrs by MTT assay; assay type: functional, cell-based; conditions: MCF7, 72 h; how it was run: as §1
HL-60 [14] = assay: Induction of apoptosis in human HL60 cells assessed as morphological changes by measuring nuclear fragmentation at 0.3 to 1.2 uM after 48 hrs by Hoechst 33258 staining-based fluorescence microscopic analysis; assay type: functional, cell-based; how it was run: as §3
HL-60 [15] = assay: Cell cycle arrest in human HL60 cells assessed as accumulation at G2/M phase at 0.6 uM after 48 hrs by propidium iodide/RNase A staining-based flow cytometric analysis (reference value: 10.19%); assay type: functional
HL-60 [16] = assay: Induction of mitochondrial membrane potential loss in human HL60 cells assessed as cell population with mitochondrial membrane potential collapse at 0.3 uM after 48 hrs by JC1 staining-based flow cytometry analysis (reference value: 7.65%); assay type: functional
Bel-7402 = assay: Antiproliferative activity against human Bel7402 cells after 72 hrs by MTT assay; assay type: functional, cell-based; conditions: Bel-7402, 72 h; how it was run: as §1
HL-60 [17] = assay: Induction of apoptosis in human HL60 cells assessed as decrease in cdc2 protein expression level at 0.3 to 1.2 uM after 48 hrs by Western blot analysis; assay type: functional, cell-based; how it was run: as §2
HL-60 [18] = assay: Cell cycle arrest in human HL60 cells assessed as accumulation at G2/M phase at 1.2 uM after 48 hrs by propidium iodide/RNase A staining-based flow cytometric analysis (reference value: 10.19%); assay type: functional
HL-60 [19] = assay: Induction of apoptosis in human HL60 cells assessed as increase in Bax level at 0.3 to 1.2 uM after 48 hrs by Western blot analysis; assay type: functional, cell-based; how it was run: as §2
SGC-7901 = assay: Antiproliferative activity against human SGC7901 cells after 72 hrs by MTT assay; assay type: functional, cell-based; conditions: SGC-7901, 72 h; how it was run: as §1
HL-60 [20] = assay: Induction of apoptosis in human HL60 cells assessed as early apoptotic cells at 0.3 uM after 48 hrs by Annexin V-FITC/propidium iodide staining-based flow cytometric analysis (reference value: 1.11%); assay type: functional
HL-60 [21] = assay: Induction of apoptosis in human HL60 cells assessed as early apoptotic cells at 0.3 uM after 48 hrs by Annexin V-FITC/propidium iodide staining-based flow cytometric analysis (reference value: 2.31%); assay type: functional
Caco-2 = assay: Antiproliferative activity against human Caco2 cells after 72 hrs by MTT assay; assay type: functional, cell-based; conditions: Caco-2, 72 h; how it was run: as §1
HL-60 [22] = assay: Cell cycle arrest in human HL60 cells assessed as accumulation at G1 phase at 0.3 uM after 48 hrs by propidium iodide/RNase A staining-based flow cytometric analysis (reference value: 65.75%); assay type: functional
HL-60 [23] = assay: Induction of apoptosis in human HL60 cells assessed as early apoptotic cells at 1.2 uM after 48 hrs by Annexin V-FITC/propidium iodide staining-based flow cytometric analysis (reference value: 1.11%); assay type: functional
HL-60 [24] = assay: Cell cycle arrest in human HL60 cells assessed as accumulation at G1 phase at 1.2 uM after 48 hrs by propidium iodide/RNase A staining-based flow cytometric analysis (reference value: 65.75%); assay type: functional
HL-60 [25] = assay: Cell cycle arrest in human HL60 cells assessed as accumulation at G1 phase at 0.6 uM after 48 hrs by propidium iodide/RNase A staining-based flow cytometric analysis (reference value: 65.75%); assay type: functional

## CN1c2ccccc2C(=O)N2CCc3c(n(CCCCC(=O)OCCCCOc4ccc(-c5cc(=S)ss5)cc4)c4ccccc34)C21 (stereo not given)
HL-60 [1]
  Activity: 41.49%
PBMC
  IC50: > 100 µM
HL-60 [2]
  viability at 0.6 µM: 64.5%
HL-60 [3]
  viability at 1.2 µM: 39.2%
HL-60 [4]
  Activity: 64.99%
HL-60 [5]
  Activity: Active
HL-60 [6]
  Activity: 42.66%
HL-60 [7]
  Activity: 0.06%
HL-60 [8]
  Activity: Active
HL-60 [9]
  Activity: 11.41%
HL-60 [10]
  Activity: Active
HL-60 [11]
  Activity: Active
HL-60 [12]
  Activity: Active
HL-60 [13]
  Activity: 19.5%
MCF7
  IC50: 44.8 µM
HL-60 [14]
  Activity: Active
HL-60 [15]
  Activity: 16.63%
HL-60 [16]
  Activity: 13.33%
Bel-7402
  IC50: 48.9 µM
HL-60 [17]
  Activity: Active
HL-60 [18]
  Activity: 22.02%
HL-60 [19]
  Activity: Active
SGC-7901
  IC50: > 50 µM
HL-60 [20]
  Activity: 4.53%
HL-60 [21]
  Activity: 6.74%
Caco-2
  IC50: 2020 nM
HL-60 [22]
  Activity: 47.1%
HL-60 [23]
  Activity: 12.6%
HL-60 [24]
  Activity: 35.32%
HL-60 [25]
  Activity: 38.55%
